Measured values: ChEMBL document CHEMBL4308872, “Dose dependent actions of LCL521 on acid ceramidase and key sphingolipid metabolites” (2018)
The source made the active and inactive calls. The rule behind the calls is not given here.

How the values were obtained:
[1] = molecular target: T1, Acid ceramidase (Homo sapiens) (UniProt Q13510); assay: Inhibition of ACDase in human MCF7 cells assessed as upregulation of ceramide at 10 uM after 2 hrs by LC-MS/MS analysis; format: cell-based
T1 sequence (whole entry): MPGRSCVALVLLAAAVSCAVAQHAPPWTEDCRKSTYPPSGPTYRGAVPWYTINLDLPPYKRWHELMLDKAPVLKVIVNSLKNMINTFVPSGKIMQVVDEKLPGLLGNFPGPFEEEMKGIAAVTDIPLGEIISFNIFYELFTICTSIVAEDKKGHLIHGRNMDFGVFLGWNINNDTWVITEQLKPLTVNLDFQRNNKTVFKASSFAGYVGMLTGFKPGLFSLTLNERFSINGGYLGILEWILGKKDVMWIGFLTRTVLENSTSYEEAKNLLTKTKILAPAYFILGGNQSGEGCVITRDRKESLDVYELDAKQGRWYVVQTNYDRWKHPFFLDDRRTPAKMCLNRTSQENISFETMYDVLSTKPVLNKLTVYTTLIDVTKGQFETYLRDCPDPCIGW
In short: (§1)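 Exposure of MCF7 cells to vehicle or 10 μM LCL521 for 0.25–24h. Cer, Sph and S1P measured by LC-MS/MS in pellet lipid extracts, normalized to lipid phosphate, given as % control; means ± st dev of 4 replicates.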

MCF7 [2] = assay: Down regulation of alpha-ACDase protein expression in human MCF7 cells up to 1 uM after 1 hr by Western blot analysis; format: functional, cell-based
In short: (§2)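 MCF7 cells (RPMI 1640, 10% FBS, 37°C, 5% CO2; 1×10^6 seeded in 100 mm dishes overnight) exposed to vehicle or LCL521, 0.1–10 μM for 1h, or 1 μM for 0.25–10h. α-ACDase detected by western blot, with actin as the loading/transfer control.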

[3] = molecular target: T2, Sphingolipid delta(4)-desaturase DES1 (Homo sapiens) (UniProt O15121); assay: Inhibition of dihydroceramide desaturase in human MCF7 cells assessed as decrease in remaining activity at 5 to 10 uM after 24 hrs; format: cell-based
T2 sequence (whole entry): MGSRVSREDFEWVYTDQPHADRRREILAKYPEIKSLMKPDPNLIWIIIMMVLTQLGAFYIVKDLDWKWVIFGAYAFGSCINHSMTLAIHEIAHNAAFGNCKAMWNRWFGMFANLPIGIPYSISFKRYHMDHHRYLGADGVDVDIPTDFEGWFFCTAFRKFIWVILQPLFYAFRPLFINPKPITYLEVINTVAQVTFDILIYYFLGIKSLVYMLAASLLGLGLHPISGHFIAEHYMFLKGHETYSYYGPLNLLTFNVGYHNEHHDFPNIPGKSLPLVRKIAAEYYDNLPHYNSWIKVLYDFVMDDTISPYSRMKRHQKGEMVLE
In short: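 Intact MCF7 cells (3×10^6 seeded in 150 mm dishes overnight) treated with vehicle or LCL521 for 24h. Cells were then pelleted and dihydroceramide desaturase activity assayed by a prior method. Means ± st dev of triplicates versus 0 μM.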

[4] = molecular target: T1, Acid ceramidase (Homo sapiens); assay: Inhibition of ACDase in human MCF7 cells assessed as down regulation of sphingosine at 10 uM after 24 hrs by LC-MS/MS analysis; format: cell-based; in short: as §1
[5] = molecular target: T1, Acid ceramidase (Homo sapiens); assay: Inhibition of ACDase in human MCF7 cells assessed as down regulation of sphingosine at 10 uM after 2 hrs by LC-MS/MS analysis; format: cell-based; in short: as §1
[6] = molecular target: T1, Acid ceramidase (Homo sapiens); assay: Inhibition of ACDase in human MCF7 cells assessed as upregulation of ceramide at 10 uM after 8 to 24 hrs by LC-MS/MS analysis; format: cell-based; in short: as §1
MCF7 [7] = assay: Down regulation of alpha-ACDase expression in human MCF7 cells at 1 uM after 10 hrs by Western blot analysis; format: functional, cell-based
MCF7 [8] = assay: Down regulation of alpha-ACDase expression in human MCF7 cells at 10 uM after 24 hrs in presence of cyclohexamide by Western blot analysis; format: functional, cell-based
In short: (§3)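 MCF7 cells pretreated 1h with vehicle or 40 μM cycloheximide, then given vehicle or 10 μM LCL521 alone or combined for 1, 8 and 24h. P- and α-ACDase detected by western blot against actin.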

MCF7 [9] = assay: Down regulation of alpha-ACDase expression in human MCF7 cells at 10 uM after 2 to 24 hrs by Western blot analysis; format: functional, cell-based
In short: (§4)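 MCF7 cells seeded overnight (1×10^6 per 100 mm dish) were exposed to vehicle or 10 μM LCL521 for 1, 2, 5, 8, 15 and 24h, or to 0.1–10 μM for 1h. α- and precursor (P-)ACDase detected by western blot; actin monitored loading and transfer.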

MCF7 [10] = assay: Down regulation of alpha-ACDase protein expression in human MCF7 cells at 10 uM treated for 5 hrs after pretreatment with 4 uM CA-074me for 30 mins by Western blot analysis; format: functional, cell-based
In short: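 MCF7 cells pretreated with a cathepsin B inhibitor, then exposed to 10 μM LCL521. α-ACDase protein assessed by western blot.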

[11] = molecular target: T1, Acid ceramidase (Homo sapiens); assay: Inhibition of ACDase in human MCF7 cells assessed as upregulation of dhC16-Cer species at 10 uM after 1 hr by LC-MS/MS analysis; format: cell-based
MCF7 [12] = assay: Down regulation of alpha-ACDase protein expression in human MCF7 cells at >2.5 uM after 1 hr by Western blot analysis; format: functional, cell-based; in short: as §4
[13] = molecular target: T1, Acid ceramidase (Homo sapiens); assay: Inhibition of ACDase in human MCF7 cells assessed as down regulation of dihydrosphingosine at 10 uM after 1 hr by LC-MS/MS analysis; format: cell-based
[14] = molecular target: T1, Acid ceramidase (Homo sapiens); assay: Inhibition of ACDase in human MCF7 cells assessed as down regulation of sphingosine at 1 uM after 10 hrs by LC-MS/MS analysis; format: cell-based
In short: (§5)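 MCF7 cells received vehicle or 1 μM LCL521 for 10h. Lipids were extracted from cell pellets, and Cer, Sph and S1P were quantified by LC-MS/MS as pmol/nmol lipid phosphate, expressed as % control; means ± st dev of 5 replicates.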

[15] = molecular target: T1, Acid ceramidase (Homo sapiens); assay: Inhibition of ACDase in human MCF7 cells assessed as upregulation of dihydroceramide species at 10 uM after 8 to 24 hrs by LC-MS/MS analysis; format: cell-based
In short: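 Over 8 and 24h, MCF7 cells received vehicle or 10 μM LCL521. Cn-dhCer species and dhSph quantified by LC-MS/MS in extracted lipids, normalized to lipid phosphate; means ± st dev of 4 replicates.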

MCF7 [16] = assay: Down regulation of p-ACDase expression in human MCF7 cells at 10 uM after 24 hrs in presence of cyclohexamide by Western blot analysis; format: functional, cell-based; in short: as §3
MCF7 [17] = assay: Down regulation of alpha-ACDase protein expression in human MCF7 cells at 1 uM after 1 hr by Western blot analysis; format: functional, cell-based; in short: as §2
PPC-1 = assay: Down regulation of ACDase protein expression in human PPC1 cells at 5 to 10 uM after 5 hrs by Western blot analysis; format: functional, cell-based
In short: (§6)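 Cell lines SCC14A (mouth squamous carcinoma) and PPC-1 (prostate cancer) given a single treatment of LCL521; ACDase protein detected by western blot.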

[18] = molecular target: T1, Acid ceramidase (Homo sapiens); assay: Inhibition of ACDase in human MCF7 cells assessed as down regulation of sphingosine 1-phosphate at 1 uM after 10 hrs by LC-MS/MS analysis; format: cell-based; in short: as §5
[19] = molecular target: T1, Acid ceramidase (Homo sapiens); assay: Inhibition of ACDase in human MCF7 cells assessed as down regulation of sphingosine 1-phosphate at 10 uM after 24 hrs by LC-MS/MS analysis; format: cell-based; in short: as §1
MCF7 [20] = assay: Down regulation of alpha-ACDase protein expression in human MCF7 cells at 10 uM after 1 hr by Western blot analysis; format: functional, cell-based; in short: as §4
[21] = molecular target: T1, Acid ceramidase (Homo sapiens); assay: Inhibition of ACDase in human MCF7 cells assessed as upregulation of C14-ceramide species at 10 uM after 1 hr by LC-MS/MS analysis; format: cell-based
In short: (§7)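 MCF7 cells treated 1h with vehicle or 10 μM LCL521. Chain-length ceramide species and Sph in pellet lipid extracts quantified by LC-MS/MS per nmol lipid phosphate; means ± st dev of 6 replicates, t-test against control.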

MCF7 [22] = assay: Down regulation of alpha-ACDase expression in human MCF7 cells at 10 uM after 8 hrs by Western blot analysis; format: functional, cell-based; in short: as §4
UMSCC14A = assay: Down regulation of ACDase protein expression in human UMSCC14A cells at 5 to 10 uM after 5 hrs by Western blot analysis; format: functional, cell-based; in short: as §6
[23] = molecular target: T1, Acid ceramidase (Homo sapiens); assay: Inhibition of ACDase in human MCF7 cells assessed as down regulation of sphingosine at 10 uM after 1 to 24 hrs by LC-MS/MS analysis; format: cell-based; in short: as §1
MCF7 [24] = assay: Down regulation of p-ACDase expression in human MCF7 cells assessed as p-ACDase expression at 10 uM measured at 24 hrs by Western blot analysis; format: functional; in short: as §4
[25] = molecular target: T1, Acid ceramidase (Homo sapiens); assay: Inhibition of ACDase in human MCF7 cells assessed as upregulation of C16-ceramide species at 10 uM after 1 hr by LC-MS/MS analysis; format: cell-based; in short: as §7
MCF7 [26] = assay: Down regulation of p-ACDase expression in human MCF7 cells at 10 uM after 8 hrs by Western blot analysis; format: functional, cell-based; in short: as §4
[27] = molecular target: T1, Acid ceramidase (Homo sapiens); assay: Inhibition of ACDase in human MCF7 cells assessed as upregulation of dihydroceramide species at 10 uM treated for 24 hrs after 1 hr treatment with myriocin by LC-MS/MS analysis; format: cell-based
In short: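 MCF7 cells pretreated 1h with 100nM myriocin, then combined with vehicle or 10 μM LCL521 for 24h. Cn-dhCer quantified by LC-MS/MS per nmol lipid phosphate; triplicates.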

[28] = molecular target: T1, Acid ceramidase (Homo sapiens); assay: Inhibition of ACDase in human MCF7 cells assessed as upregulation of dihydroceramide at 10 uM after 1 hr by LC-MS/MS analysis; format: cell-based

inhibition [1]: Active | inhibition [3]: Active | inhibition [4]: inactive | inhibition [5]: Active | inhibition [6]: Active | inhibition [11]: Active | inhibition [13]: Active | inhibition [14]: inactive | inhibition [15]: Active | inhibition [18]: inactive | inhibition [19]: Active | inhibition [21]: Active | inhibition [23]: Active | inhibition [25]: Active | inhibition [27]: inactive | inhibition [28]: Active
Structure (SMILES): CCCCCCCCCCCCCC(=O)N[C@H](COC(=O)CN(C)C)[C@H](OC(=O)CN(C)C)c1ccc([N+](=O)[O-])cc1.Cl.Cl
Activity (MCF7 [2]): inactive | inhibition (MCF7 [7]): inactive | Activity (MCF7 [8]): Active | Activity (MCF7 [9]): Active | Activity (MCF7 [10]): inactive | Activity (MCF7 [12]): Dose-dependent effect | Activity (MCF7 [16]): Active | Activity (MCF7 [17]): inactive | Activity (PPC-1): Active | Activity (MCF7 [20]): Active | Activity (MCF7 [22]): Active | Activity (UMSCC14A): Active | Activity (MCF7 [24]): >70% | Activity (MCF7 [26]): Active
